Results: ChEMBL document CHEMBL4814057, “4-4-(Anilinomethyl)-3-[4-(trifluoromethyl)phenyl]-1H-pyrazol-1-ylbenzoic acid derivatives as potent anti-gram-positive bacterial agents” (Eur J Med Chem, 2021)
Converted amounts (≈) assume the structure as drawn. The source made the active and inactive calls. The calls are words filed in the database; no cut-off is given here.

Key:
Staphylococcus aureus [1] = assay: Antimicrobial activity against methicillin-susceptible Staphylococcus aureus ATCC 25923 assessed as bacterial growth inhibitions by CLSI protocol based microdilution method; assay type: functional
Staphylococcus aureus [2] = assay: Antimicrobial activity against antibiotic-resistant Staphylococcus aureus BM-2312 assessed as bacterial growth inhibitions by CLSI protocol based microdilution method; assay type: functional
Staphylococcus aureus [3] = assay: Antimicrobial activity against methicillin-resistant Staphylococcus aureus ATCC 33591 assessed as bacterial growth inhibitions by CLSI protocol based microdilution method; assay type: functional
Staphylococcus aureus [4] = assay: Antimicrobial activity against methicillin-resistant Staphylococcus aureus ATCC 700699 assessed as bacterial growth inhibitions by CLSI protocol based microdilution method; assay type: functional
Staphylococcus aureus [5] = assay: Antimicrobial activity against methicillin-resistant Staphylococcus aureus ATCC 33592 assessed as bacterial growth inhibitions by CLSI protocol based microdilution method; assay type: functional
[6] = system: Staphylococcus epidermidis; assay: Antimicrobial activity against methicillin-resistant Staphylococcus epidermidis ATCC 700296 assessed as bacterial growth inhibitions by CLSI protocol based microdilution method; assay type: functional
Bacillus subtilis = assay: Antimicrobial activity against Bacillus subtilis ATCC 6623 assessed as bacterial growth inhibitions by CLSI protocol based microdilution method; assay type: functional
Summary of the method: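 Broth microdilution starting at 50 µg/ml with 2-fold serial dilutions; run in triplicate.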

Enterococcus faecium = assay: Antimicrobial activity against vancomycin-resistant Enterococcus faecium ATCC 700221 assessed as bacterial growth inhibitions by CLSI protocol based microdilution method; assay type: functional
Enterococcus faecalis = assay: Antimicrobial activity against vancomycin-susceptible Enterococcus faecalis ATCC 29212 assessed as bacterial growth inhibitions by CLSI protocol based microdilution method

| SMILES | MIC (Staphylococcus aureus [1]) | MIC (Staphylococcus aureus [2]) | MIC (Staphylococcus aureus [3]) | MIC (Staphylococcus aureus [4]) | MIC (Staphylococcus aureus [5]) | MIC [6] | MIC (Bacillus subtilis) | MIC (Enterococcus faecium) | MIC (Enterococcus faecalis) |
| --- | --- | --- | --- | --- | --- | --- | --- | --- | --- |
| O=C(O)c1ccc(-n2cc(CNc3ccccc3)c(-c3ccc(C(F)(F)F)cc3)n2)cc1 | 12.5 µg/mL (≈ 28.6 µM) | 12.5 µg/mL (≈ 28.6 µM) | 6.25 µg/mL (≈ 14.3 µM) | 6.25 µg/mL (≈ 14.3 µM) | 6.25 µg/mL (≈ 14.3 µM) | 12.5 µg/mL (≈ 28.6 µM) | 3.12 µg/mL (≈ 7.13 µM) | 6.25 µg/mL (≈ 14.3 µM) | 25 µg/mL (≈ 57.2 µM) |
| O=C(O)c1ccc(-n2cc(CNc3cccc(Br)c3)c(-c3ccc(C(F)(F)F)cc3)n2)cc1 | 0.78 µg/mL (≈ 1.51 µM) | 0.78 µg/mL (≈ 1.51 µM) | 0.78 µg/mL (≈ 1.51 µM) | 1.56 µg/mL (≈ 3.02 µM) | 0.78 µg/mL (≈ 1.51 µM) | 3.12 µg/mL (≈ 6.04 µM) | 0.78 µg/mL (≈ 1.51 µM) | 1.56 µg/mL (≈ 3.02 µM) | 6.25 µg/mL (≈ 12.1 µM) |
| O=C(O)c1ccc(-n2cc(CNc3ccc(N4CCOCC4)c(C(F)(F)F)c3)c(-c3ccc(C(F)(F)F)cc3)n2)cc1 | 0.78 µg/mL (≈ 1.32 µM) | 1.56 µg/mL (≈ 2.64 µM) | 0.78 µg/mL (≈ 1.32 µM) | 0.78 µg/mL (≈ 1.32 µM) | 0.78 µg/mL (≈ 1.32 µM) | 1.56 µg/mL (≈ 2.64 µM) | 0.78 µg/mL (≈ 1.32 µM) | 0.78 µg/mL (≈ 1.32 µM) | 1.56 µg/mL (≈ 2.64 µM) |
| O=C(O)c1ccc(-n2cc(CNc3ccc(Br)cc3)c(-c3ccc(C(F)(F)F)cc3)n2)cc1 | 0.78 µg/mL (≈ 1.51 µM) | 0.78 µg/mL (≈ 1.51 µM) | 0.78 µg/mL (≈ 1.51 µM) | 0.78 µg/mL (≈ 1.51 µM) | 1.56 µg/mL (≈ 3.02 µM) | 3.12 µg/mL (≈ 6.04 µM) | 0.78 µg/mL (≈ 1.51 µM) | 0.78 µg/mL (≈ 1.51 µM) | 6.25 µg/mL (≈ 12.1 µM) |
| O=C(O)c1ccc(-n2cc(CNc3cc(Cl)ccc3Cl)c(-c3ccc(C(F)(F)F)cc3)n2)cc1 | 0.78 µg/mL (≈ 1.54 µM) | 0.78 µg/mL (≈ 1.54 µM) | 0.78 µg/mL (≈ 1.54 µM) | 0.78 µg/mL (≈ 1.54 µM) | 0.78 µg/mL (≈ 1.54 µM) | 1.56 µg/mL (≈ 3.08 µM) | 0.78 µg/mL (≈ 1.54 µM) | 0.78 µg/mL (≈ 1.54 µM) | 3.12 µg/mL (≈ 6.16 µM) |
| O=C(O)c1ccc(-n2cc(CNc3ccc(Cl)c(Cl)c3F)c(-c3ccc(C(F)(F)F)cc3)n2)cc1 | 0.78 µg/mL (≈ 1.49 µM) | 0.78 µg/mL (≈ 1.49 µM) | 0.78 µg/mL (≈ 1.49 µM) | 0.78 µg/mL (≈ 1.49 µM) | 0.78 µg/mL (≈ 1.49 µM) | 0.78 µg/mL (≈ 1.49 µM) | 0.78 µg/mL (≈ 1.49 µM) | 0.78 µg/mL (≈ 1.49 µM) | 1.56 µg/mL (≈ 2.98 µM) |
| O=C(O)c1ccc(-n2cc(CNc3ccc(F)c(F)c3)c(-c3ccc(C(F)(F)F)cc3)n2)cc1 | 1.56 µg/mL (≈ 3.3 µM) | 1.56 µg/mL (≈ 3.3 µM) | 1.56 µg/mL (≈ 3.3 µM) | 0.78 µg/mL (≈ 1.65 µM) | 1.56 µg/mL (≈ 3.3 µM) | 6.25 µg/mL (≈ 13.2 µM) |  | 3.12 µg/mL (≈ 6.59 µM) | 12.5 µg/mL (≈ 26.4 µM) |
| O=C(O)c1ccc(-n2cc(CNc3cccc(Cl)c3F)c(-c3ccc(C(F)(F)F)cc3)n2)cc1 | 1.56 µg/mL (≈ 3.18 µM) | 0.78 µg/mL (≈ 1.59 µM) | 1.56 µg/mL (≈ 3.18 µM) | 3.12 µg/mL (≈ 6.37 µM) | 1.56 µg/mL (≈ 3.18 µM) |  | 0.78 µg/mL (≈ 1.59 µM) | 0.78 µg/mL (≈ 1.59 µM) |  |
| O=C(O)c1ccc(-n2cc(CNc3cc(C(F)(F)F)cc(C(F)(F)F)c3)c(-c3ccc(C(F)(F)F)cc3)n2)cc1 | 0.78 µg/mL (≈ 1.36 µM) | 0.78 µg/mL (≈ 1.36 µM) | 0.78 µg/mL (≈ 1.36 µM) | 0.78 µg/mL (≈ 1.36 µM) | 0.78 µg/mL (≈ 1.36 µM) | 1.56 µg/mL (≈ 2.72 µM) | 0.78 µg/mL (≈ 1.36 µM) | 0.78 µg/mL (≈ 1.36 µM) | 0.78 µg/mL (≈ 1.36 µM) |
| O=C(O)c1ccc(-n2cc(CNc3cc(C(F)(F)F)ccc3F)c(-c3ccc(C(F)(F)F)cc3)n2)cc1 | 1.56 µg/mL (≈ 2.98 µM) | 0.78 µg/mL (≈ 1.49 µM) | 0.78 µg/mL (≈ 1.49 µM) | 0.78 µg/mL (≈ 1.49 µM) | 1.56 µg/mL (≈ 2.98 µM) | 3.12 µg/mL (≈ 5.96 µM) | 0.78 µg/mL (≈ 1.49 µM) | 1.56 µg/mL (≈ 2.98 µM) | 6.25 µg/mL (≈ 11.9 µM) |
| O=C(O)c1ccc(-n2cc(CNc3cc(F)c(F)c(F)c3)c(-c3ccc(C(F)(F)F)cc3)n2)cc1 | 0.78 µg/mL (≈ 1.59 µM) | 0.78 µg/mL (≈ 1.59 µM) | 0.78 µg/mL (≈ 1.59 µM) | 0.78 µg/mL (≈ 1.59 µM) | 0.78 µg/mL (≈ 1.59 µM) | 1.56 µg/mL (≈ 3.17 µM) | 0.78 µg/mL (≈ 1.59 µM) | 0.78 µg/mL (≈ 1.59 µM) | 1.56 µg/mL (≈ 3.17 µM) |
| O=C(O)c1ccc(-n2cc(CNc3cc(Cl)c(O)c(Cl)c3)c(-c3ccc(C(F)(F)F)cc3)n2)cc1 | 50 µg/mL (≈ 95.7 µM) | 50 µg/mL (≈ 95.7 µM) | 50 µg/mL (≈ 95.7 µM) | 50 µg/mL (≈ 95.7 µM) | 50 µg/mL (≈ 95.7 µM) | 50 µg/mL (≈ 95.7 µM) | 12.5 µg/mL (≈ 23.9 µM) | inactive | 50 µg/mL (≈ 95.7 µM) |
| O=C(O)c1ccc(-n2cc(CNc3ccc(F)c(F)c3F)c(-c3ccc(C(F)(F)F)cc3)n2)cc1 | 1.56 µg/mL (≈ 3.17 µM) | 1.56 µg/mL (≈ 3.17 µM) | 1.56 µg/mL (≈ 3.17 µM) | 1.56 µg/mL (≈ 3.17 µM) | 1.56 µg/mL (≈ 3.17 µM) | 3.12 µg/mL (≈ 6.35 µM) | 0.78 µg/mL (≈ 1.59 µM) | 3.12 µg/mL (≈ 6.35 µM) | inactive |
| O=C(O)c1ccc(-n2cc(CNc3ccc(Cl)c(Cl)c3)c(-c3ccc(C(F)(F)F)cc3)n2)cc1 | 0.78 µg/mL (≈ 1.54 µM) | 0.78 µg/mL (≈ 1.54 µM) | 0.78 µg/mL (≈ 1.54 µM) | 1.56 µg/mL (≈ 3.08 µM) | 0.78 µg/mL (≈ 1.54 µM) |  | 0.78 µg/mL (≈ 1.54 µM) | 0.78 µg/mL (≈ 1.54 µM) |  |
| O=C(O)c1ccc(-n2cc(CNc3cc(Cl)c(F)cc3F)c(-c3ccc(C(F)(F)F)cc3)n2)cc1 | 1.56 µg/mL (≈ 3.07 µM) | 0.78 µg/mL (≈ 1.54 µM) | 1.56 µg/mL (≈ 3.07 µM) | 0.78 µg/mL (≈ 1.54 µM) | 1.56 µg/mL (≈ 3.07 µM) | 3.12 µg/mL (≈ 6.14 µM) | 0.78 µg/mL (≈ 1.54 µM) | 1.56 µg/mL (≈ 3.07 µM) | 6.25 µg/mL (≈ 12.3 µM) |
